PglD DTNB: C. jejuni PglD acetyltransferase inhibitors, primary screen, biochemical, DTNB colorimetric, single point. UDP-N-acetylbacillosamine N-acetyltransferase PglD (Campylobacter jejuni). purified PglD enzyme, DTNB colorimetric CoA detection. inhibition, % at 12.5 µM. 360,000 compounds, 0.098% hits. AID 602405, 2012; in the data active = inhibition above about 16%, passing the limit was not always enough
Cneo AK release: Cryptococcus neoformans cell lysis inducers, primary screen, AK release luminescence, single concentration. 360,000 compounds, 0.2% hits. lysis activity, % at 15 µM. C. neoformans lysis, adenylate kinase release luminescence, 4 h; normalised: neutral wells 0, clomiphene wells 100;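 active = mean lysis activity across replicates of at least 80%, whatever share of replicates individually reach that level; inactive = mean lysis activity below 80%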
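Test system: log-phase Cryptococcus neoformans yeast cells; Quantity: yeast cell density of 5 × 10^6 cells/mL; Buffer or medium: YPD; Doses: single compound concentration per well; Timing: 4 h at 37 °C static, read 1 h later; Measured by: AK luminescence; Read-out basis: lysis from increased AK signal; Control set: Clomiphene as positive control.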
PGC1a acetyl inh: inhibitors of PGC1a acetylation signal, primary screen, cell-based, U2OS, AlphaScreen, inhibitor mode; inhibition, % at 15.6 µM; 350,000 compounds, 0.17% hits; AID 651687, 2012; AlphaScreen anti-acetyl-lysine; with virally co-expressed GCN5 acetyltransferase;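 active = every replicate shows inhibition of at least 40%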;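 also: 0% = neutral control wells and 100% = positive control wells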
rRNA inh HTS: reduced GFP signal of wild-type E. coli, primary screen, bacterial rRNA inhibitor project, GFP/RFP fluorescence, OD600, single point; E. coli WT GFP vs humanized-ribosome RFP mutants, 24 h; hits give low values; DMSO median 0, no signal -100; GFP signal change (wild-type ribosome), % (no concentration beside the values); 350,000 compounds, 1.6% hits; AID 720706, 2013;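 active = significant combined selectivity score with lowered wild-type GFP, culture density cut under 30%, mutant RFP and density less affected; inactive = any of these conditions unmet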
FGF22 binding: binders of human FGF22 protein, primary screen, FGF22 synaptogenesis inhibitor project, biophysical, thermal shift, single point; Fibroblast growth factor 22 (Homo sapiens), Q9HCT0; recombinant FGF22 thermal shift, SYPRO orange fluorescence; percent of sucrose octasulfate shift, DMSO zero; activity (Tm shift, normalised), % at 9.99 µM; 340,000 compounds, 1.5% hits;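 active = mean Tm shift, scaled 0 neutral to 100 positive control, at about 1.3% or above, every replicate too, limit read from the data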
Target sequence (Q9HCT0 whole entry, looked up): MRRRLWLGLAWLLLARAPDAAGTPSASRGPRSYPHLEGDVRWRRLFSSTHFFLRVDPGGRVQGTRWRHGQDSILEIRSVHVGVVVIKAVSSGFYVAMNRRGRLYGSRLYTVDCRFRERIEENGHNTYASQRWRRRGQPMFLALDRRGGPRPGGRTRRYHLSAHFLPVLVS
Vif inh: HIV Vif self-association inhibitors, primary screen, imaging, HEK293T, single point | 340,000 compounds, 0.35% hits | inhibition, % at 7.49 µM | AID 602346, 2012 | HEK293T cells, Vif self-association by quenched fluorescence, 24 h; in the data active = inhibition above about 50%, passing the limit was not always enough
* = called active by the depositor. A selection: hits, their analogues and other compounds. The true share with any hit is near 2.9%.

Results for CC(=O)c1sc(NC(=O)c2cc(-c3ccccc3)nn2-c2ccccc2)nc1C ?
PglD DTNB: -7; Cneo AK release: 81*; PGC1a acetyl inh: -4; rRNA inh HTS: 17; FGF22 binding: 0; Vif inh: -12

Results for Nc1ccc(N=Nc2ccc(N)cc2)cc1 ?
rRNA inh HTS: -25*; FGF22 binding: 0; Vif inh: -2

Results for COc1cc(NC(=O)c2cccc3c2C(=O)N(Cc2cccnc2)C3)cc(OC)c1OC ?
PglD DTNB: -3; Cneo AK release: 3; PGC1a acetyl inh: 6; rRNA inh HTS: -5; FGF22 binding: 0

Results for C[C@@H]1CN([C@H](C)CO)C(=O)Cc2cc(NC(=O)Nc3ccc4c(c3)OCO4)ccc2O[C@@H]1CN(C)Cc1ccc(C(F)(F)F)cc1 ?
PglD DTNB: 1; Cneo AK release: -1; PGC1a acetyl inh: -8; rRNA inh HTS: 1; FGF22 binding: 0

How did C[C@@H]1CN([C@@H](C)CO)C(=O)c2cccc(NC(=O)c3ccncc3)c2O[C@H]1CN(C)S(=O)(=O)c1cccs1 do in these assays?
PglD DTNB: 4; Cneo AK release: 1; PGC1a acetyl inh: -4; rRNA inh HTS: 2; FGF22 binding: 0

Results for COc1c(Br)cc(Br)cc1/C=C1/C(=O)N=C(N)N1C ?
PglD DTNB: 4; Cneo AK release: 1; PGC1a acetyl inh: 2; rRNA inh HTS: -11; FGF22 binding: 0; Vif inh: 96*

What do the screens show for `CC1(c2ccccc2)NC(=O)N(N)C1=O` (configuration not stated)?
PGC1a acetyl inh: -14; rRNA inh HTS: 13; FGF22 binding: 43*; Vif inh: -6

What do the screens show for `Cc1ccccc1OCc1nc(-c2cccnc2)no1`?
rRNA inh HTS: -11; FGF22 binding: 46*; Vif inh: 12

Results for Cc1cc(-c2n[nH]c(=S)n2/N=C/c2cccs2)n[nH]1 ?
FGF22 binding: 0; Vif inh: -1

How did COc1cc(/C=C2/C(=N)N3C(=NC2=O)SN=C3S(=O)(=O)C(C)C)ccc1OC(=O)c1ccco1 do in these assays?
PglD DTNB: -2; Cneo AK release: 3; rRNA inh HTS: 8; FGF22 binding: 1.4*; Vif inh: 3

Results for COc1cc(/C=N/n2cnnc2)ccc1OS(=O)(=O)c1ccccc1[N+](=O)[O-] ?
PglD DTNB: -7; Cneo AK release: 0; rRNA inh HTS: -19*; FGF22 binding: 0; Vif inh: -2

What do the screens show for `O=C(O)CSc1nnnn1C1CCCCC1`?
PGC1a acetyl inh: -1; rRNA inh HTS: 29; FGF22 binding: 43*; Vif inh: -4

What do the screens show for `Cc1ccccc1CSc1nnc(-c2ccco2)n1Cc1ccco1`?
PGC1a acetyl inh: 99*; Vif inh: 0

What do the screens show for `O=C(N/N=C/c1cccnc1)c1ccccc1NS(=O)(=O)c1cccs1`?
Cneo AK release: 2; PGC1a acetyl inh: 1; rRNA inh HTS: -30*; FGF22 binding: 0; Vif inh: -7

How did CC(=O)Oc1ccc(N(C(C)=O)S(=O)(=O)c2cccs2)cc1 do in these assays?
PglD DTNB: 0; Cneo AK release: 1; PGC1a acetyl inh: 5; Vif inh: 24

How did N=c1c2c(n(Cc3ccc(F)cc3)c3c1CCC3)CCCC2 do in these assays?
PGC1a acetyl inh: -1; rRNA inh HTS: -31*; FGF22 binding: 0

Results for CCCCc1cc(=O)oc2cc(C)cc(OCC(=O)N3CCC(C(=O)O)(c4ccccc4)CC3)c12 ?
PglD DTNB: 1; Cneo AK release: 0; PGC1a acetyl inh: -2; rRNA inh HTS: -13*; FGF22 binding: 1; Vif inh: inconclusive

How did CCCNC(=O)N1CC2(C1)CN(C(=O)CC1CC1)[C@@H](CO)c1[nH]c3cc(OC)ccc3c12 do in these assays?
PGC1a acetyl inh: 11; rRNA inh HTS: 3

What do the screens show for `CCC(C)n1c(=S)[nH]c2ccccc2c1=O` (configuration not stated)?
PGC1a acetyl inh: -8; rRNA inh HTS: -48; FGF22 binding: 43*; Vif inh: -8

How did C[C@H]1CN([C@@H](C)CO)C(=O)c2cc(NS(=O)(=O)c3cccs3)ccc2O[C@H]1CN(C)C(=O)Nc1cccc2ccccc12 do in these assays?
PglD DTNB: -1; Cneo AK release: 1; PGC1a acetyl inh: 2; rRNA inh HTS: -1; FGF22 binding: 0

Results for CCCC(=O)Nc1ccc2c(c1)C(=O)N(C)C[C@H](OC)[C@H](C)CN(Cc1ccncc1)[C@H](C)CO2 ?
PGC1a acetyl inh: 20; rRNA inh HTS: 1

How did C[C@H]1CN([C@@H](C)CO)C(=O)c2cc(NC(=O)C3CC3)ccc2O[C@H]1CN(C)Cc1ccncc1 do in these assays?
PglD DTNB: 0; Cneo AK release: 0; PGC1a acetyl inh: -7; rRNA inh HTS: 0; FGF22 binding: 0

How did FC(F)(F)c1cccc(Oc2nc(-c3ccccc3)nnc2C(F)(F)F)c1 do in these assays?
Vif inh: -2

Results for O=C(c1ccc2c(c1)CCN2S(=O)(=O)c1ccccc1)N1CCN(c2ccccc2F)CC1 ?
PglD DTNB: -6; Cneo AK release: -1; PGC1a acetyl inh: 0; rRNA inh HTS: -22*; FGF22 binding: 0; Vif inh: -1

Assay outcomes (PubChem BioAssay)
